# High-throughput results from PubChem.
# MT stabilizer: microtubule stabilizers in HeLa cells, primary screen, imaging, high-content imaging | 200,000 compounds, 0.83% hits | HeLa tubulin immunostaining HCS, 24 h; share of cells brighter than vehicle mean+2SD | AID 2205, 2009 | % tubulin-high responders, % at 10 µM;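 active = plate Z-score above 3 for both tubulin-high and condensed-nucleus cell shares, with cell loss under 80%, at 10 µM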;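 also: anti alpha tubulin signal scored within the nucleus-defined area of each cell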
# KCC2 mod: KCC2 cotransporter modulators, thallium flux, primary screen, cell-based, HEK293 KCC2, FluoZin-2 fluorescence, MLSMR; Solute carrier family 12 member 5 (Homo sapiens), Q9H2X9; KCC2 cells, thallium flux FluoZin-2 fluorescence; B-score of Tl+ flux slope (higher = more flux/activation; lower = inhibition) at 10 µM; 190,000 compounds, 2.2% hits; AID 1456, 2008;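 active = thallium flux slope and its plate-corrected score both differing from the plate sample mean at a set confidence after two filtering rounds, in either direction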;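 also: slope of fluorescence scaled to starting intensity during 10 to 20 s after thallium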
# bCat nuc transl: modulators of beta-catenin nuclear translocation, primary screen, imaging, HeLa cells, immunofluorescence, high-content; nuclear translocation activity, % at 5 µM; 190,000 compounds, 0.3% hits;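 active = nuclear translocation activity above 50% at 5 µM, with a well cell count of 50 or more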;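 also: per-cell ratio of nuclear to cytoplasmic median beta-catenin stain intensity; plate controls were DMSO negative control for no effect and GSK-3 inhibitor IX positive control for full effect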
#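 test system = HeLa cells, endogenous beta-catenin | dosing = single 5 µM dose plus 0.02–20 µM confirmation series | times = compound treatment 24 h, 37°C, 5% CO2 | technique = beta-catenin immunofluorescence imaging with DAPI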
# WT yeast gro inh: growth inhibition of WT strain, primary screen, mitochondrial fusion inhibitor project, WT and mutant strains, chemical genetic | mitochondrial fusion phenotypic screen | inhibition, % at 10 µM | 190,000 compounds, 2.1% hits | AID 1362, 2008; in the data active = inhibition above about 58%; tested in S. cerevisiae
# Pf gametocyte: late stage P. falciparum gametocyte viability inhibitors, primary screen, ATP luminescence, HTS | P. falciparum stage V gametocytes, 24 h | AID 743093, 2013 | inhibition, % at 10.9 µM | 150,000 compounds, 0.065% hits;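 active = inhibition above the mean plus 3 SD of compounds within the control limits, set per campaign, cut at about 38% in these data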;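 also: 0% = DMSO wells and 100% = medium only without gametocytes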
# * marks the source's active call; other numbers are inactive results; ? = inconclusive; · = not tested or not shown. Rows were chosen to be rich in hits. Some 4% of all compounds tested hit in one or more screens of this group.
SMILES,MT stabilizer,KCC2 mod,bCat nuc transl,WT yeast gro inh,Pf gametocyte
CC(C)COCC(O)CCC(=O)NNC(=S)Nc1ccccc1 (stereo not given),3,0.079,1,-5,-5
CC1CCCN(S(=O)(=O)c2ccc(S(=O)(=O)NC(C)c3cccs3)cc2)C1 (stereo not given),2,-0.65,·,0,·
Cc1nc2ncccn2c1-c1csc(Nc2ccccc2)n1,19*,-1.2,5,7,-6
CC(C)(C)[C@H]1C=C(C(=O)N2CCN(Cc3ccc4c(c3)OCO4)CC2)O[C@@H](OCc2ccc(CO)cc2)C1,4,-1.4,0,97*,·
O=c1c2cn[nH]c2nc(SCc2ccccc2F)n1-c1ccc(Br)cc1,6,-2.1,-1,79*,-3
Cc1ccc(N/C(N)=N/c2nc3c(c(=O)[nH]2)CCCC3)c(C)c1,20*,-0.032,10,-23,·
O=C(CCOc1ccccc1)Nc1nnc(-c2ccc3c(c2)OCCO3)o1,4,1.7,-2,12,3
CN(C)CCCNC(=O)CCc1ncc(C(F)(F)F)cc1Cl,2,0.67,2,0,8
CCCCCOC(=O)c1[nH]c2c(c1C)C(=O)CC(c1ccco1)C2 (stereo not given),10,-0.17,59*,22,·
O=C(/C=C/Nc1cccc(C(F)(F)F)c1)C(F)(F)F,2,0.22,1,65*,·
CC(NC(=O)/C(C#N)=C/c1cn[nH]c1-c1ccccc1)c1ccccc1 (stereo not given),2,-0.35,-1,3,10
CCOCCCNC(=S)NCCCNc1nc2c(C)c(C)ccc2cc1C#N,2,·,0,74*,·
Cc1nnc(SCC(=O)NC2CCCCC2)s1,2,-0.12,-1,9,8
CS(=O)(=O)NNC(=O)c1sccc1OCc1ncc(C(F)(F)F)cc1Cl,·,0.57,0,·,0
O=C1CC(c2ccccc2Br)c2cc3c(cc2N1)CCC3 (stereo not given),21*,0.059,1,-3,·
CC(C)(C)OC(=O)C[C@@H]1C/C=C\C[C@H](CC(=O)N[C@H](CO)Cc2ccccc2)C(=O)N2CCC[C@H]2COC1=O,·,·,·,·,1
Cc1cccc(OCCCC(=O)Nc2ccc3c(c2)OCO3)c1,3,-0.43,-6,74*,·
N#Cc1c(N)n[nH]c1-c1cc2c([nH]1)CCCC2,2,0.022,-2,-2,1
O=C1c2cccc3c(N4CCCCC4)ccc(c23)C(=O)N1c1ccccn1,4,·,-1,-8,·
N#CC1=C(N)C2=CCCC[C@H]2[C@H](c2ccc(Br)cc2)C1(C#N)C#N,2,-0.89,6,68*,·
Cc1ccc(C(=O)Nc2ccc(Cl)cc2C)c(Cl)c1,4,0.18,-2,0,19
CC1C(=O)Nc2ccccc2N1C(=O)c1ccccc1 (stereo not given),4,·,-2,-11,-20
CCCCNC(=O)C1CCCN1C(=O)Nc1ccccc1 (stereo not given),4,0.044,-2,-8,·
O=C(Cc1ccccc1)NNc1ccc2ccccc2c1,4,-0.72,-5,52,·
Cc1ccccc1C(=O)Nc1nc(=S)ss1,2,11*,1,6,0
SMILES,MT stabilizer,KCC2 mod,bCat nuc transl,WT yeast gro inh,Pf gametocyte
Cc1cccc2cc(CNC3CCCC3)c(Cl)nc12,1,1,2,-4,·
CC(C(=O)NCc1ccco1)n1cc([N+](=O)[O-])cn1 (stereo not given),3,2.3,0,-15,·
O=C(COC(=O)c1ccc(NS(=O)(=O)c2cccs2)cc1O)NCc1ccccc1,24*,-1.1,76*,-4,14
CC1C/C(=C/c2ccccn2)C(=O)/C(=C/c2ccccn2)C1 (stereo not given),39*,0.24,23,87*,·
COc1cccc(CCN2C(=O)C(=O)N([C@@H](CNCc3ccccc3)Cc3ccccc3F)C[C@@H]2C(C)(C)C)c1,·,·,-3,·,·
Cc1cc(Cl)ccc1OC(C)C(=O)Nc1ccc([N+](=O)[O-])cn1 (stereo not given),2,-0.27,-1,45,-6
COc1ccc(Cl)cc1NC(=O)CN1C(=O)CC(C)S(=O)(=O)c2ccccc21 (stereo not given),4,-0.054,1,-2,-6
COc1ccc(C(=O)NC(=S)N(Cc2ccccc2)Cc2ccccc2)cc1,3,64*,-1,71,-2
O=C(Cn1cnc2c(cnn2-c2ccccc2)c1=O)NCCc1ccccc1,1,-0.031,3,-17,·
Cc1ccc(C)c(Nc2nc3ccccc3[nH]2)c1,·,·,·,·,21
COc1cccc(-c2ccc(C#N)c(OC(=O)c3c(Cl)cccc3Cl)n2)c1,5,0.82,-1,62*,·
CCC(=O)NC(=S)Nc1ccc(NC(=O)c2ccc(Br)o2)cc1,6,0.52,-2,5,·
Cc1cccc(NC(=S)c2nc3ccccc3s2)c1,3,3.3*,2,67*,-7
C=CCOc1ccc(C(=O)Nc2ncn[nH]2)cc1,·,·,·,·,8
Cc1ccc(NC(=O)N2N=C(c3ccc(F)cc3)CC2c2ccc(F)cc2)cc1 (stereo not given),5,-2,5,77*,7
Cn1ncc2cc(NC(=S)NC(=O)c3ccccc3)ccc21,1,4.2*,·,22,6
CN(C(=O)Nc1ccc(Cl)c(Cl)c1)c1ccccc1C(=O)O,3,0.78,-2,72*,-3
Cc1ccc(C)c(NC(=S)NCc2ccc3[nH]c4c(c3c2)CCCC4)c1,4,-0.44,-3,80*,·
CCc1ccc(NC(=S)NCc2ccccc2)cc1,4,-0.34,1,70*,38
CCC1Oc2ccc(C)cc2N(CC(=O)NCC2COc3ccccc3O2)C1=O (stereo not given),3,0.15,·,5,·
Cc1cc(N/N=C/c2ccc(O)c(C)c2O)nc(-c2ccccc2O)n1,62,-0.79,38,76*,·
OC(CNCCC1C=Nc2ccccc21)Cn1c2ccc(Cl)cc2c2cc(Cl)ccc21 (stereo not given),16,1,?,98*,0
Oc1ccc(N=Nc2c(O)ccc3ccccc23)cc1,2,·,0,98*,5
CC(=O)c1c(C(C)=O)c(C)n(C(c2ccccc2)c2ccccc2)c1C,2,0.22,-5,-4,2
CCCCn1c(N)c(C(=S)NC(=O)CC(C)(C)C)c(=O)n(C)c1=O,2,28*,0,68*,13
CCC(=O)Nc1nc(-c2ccc3c(c2)OCCO3)cs1,4,·,-1,7,·
COc1ccccc1-c1nnc(SCC(=O)NCc2c(C)c(Cl)cc(C(C)C)c2O)o1,2,0.31,·,78*,-9
COc1ccc(/C=N/NC(=O)c2ccn[nH]2)cc1COc1ccc([N+](=O)[O-])c(C)c1,·,-1.1,1,·,6
Cc1c(-c2ccc(Cl)cc2)oc(=O)c2c(N)n(-c3ccccc3)nc12,2,1.3,3,-15,3
Cc1cc(C)cc(NC(=S)Nc2cccc3cnccc23)c1,4,1.2,0,65*,·
